Results published in ChEMBL document CHEMBL3779852, “Structure-based design of N-substituted 1-hydroxy-4-sulfamoyl-2-naphthoates as selective inhibitors of the Mcl-1 oncoprotein” (Eur J Med Chem, 2016).
Activity calls are given as the source filed them. The calls are words filed in the database; no cut-off is given here.

What was measured:
[1] = Inhibition of Bcl-XL (unknown origin) after 3 hrs by fluorescence polarization competition assay; design: species or system Homo sapiens
Homo sapiens = species on record: Homo sapiens; assay: Selectivity ratio of Ki for Bcl-XL (unknown origin) to Ki for His6-MBP tagged recombinant human Mcl-1 residues 172 to 327 expressed in Escherichia coli
Summary of the method: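 Ratio computed as Ki(Bcl-xL) divided by Ki(Mcl-1). Both Ki values come from FP competition IC50s converted with the Nikolovska-Coleska equation, averaged over at least two independent assays. Hill-equation fit gives the IC50.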

SK-MEL-5 = assay: Antiproliferative activity against human SK-MEL-5 cells after 48 hrs by Cell titer blue viability assay; format: functional, cell-based; details: SK-MEL-5, 48 h
[2] = biological target: T1, Induced myeloid leukemia cell differentiation protein Mcl-1 (Homo sapiens, UniProt Q07820); assay: Inhibition of His6-MBP tagged recombinant human Mcl-1 residues 172 to 327 expressed in Escherichia coli assessed as inhibition of interaction with Bak BH3 peptide (GQVGRQLAIIGDDINR) after 3 hrs by fluorescence polarization competition assay
A-375 = assay: Antiproliferative activity against human A375 cells after 48 hrs by Cell titer blue viability assay; format: functional, cell-based; details: A-375, 48 h
Summary of the method: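 A375 cells seeded at 5,000/well in DMEM with 10% HIFBS and PenStrep, cultured overnight. Compounds added at final 4.69–300 μM (two-fold series) in 1% DMSO; vehicle controls also at 1% DMSO. After 48 h exposure, Cell Titer-Blue added for 2 h, fluorescence read at 560 ex/590 em. Percent viability relative to untreated cells, corrected for cell-free background.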

[3] = biological target: T1, Induced myeloid leukemia cell differentiation protein Mcl-1; assay: Binding affinity to recombinant human 15N-labeled Mcl-1 (172 to 327 residues) expressed in Escherichia coli by NMR spectroscopy
Summary of the method: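 Proton shifts were referenced to the H2O/HDO signal (4.658 ppm versus external TSP) at 37 °C. The protein was size-exclusion purified to >98% purity by SDS-PAGE, with concentration determined by Bradford assay.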

T1 sequence (Q07820 whole entry, the tested form may be a part): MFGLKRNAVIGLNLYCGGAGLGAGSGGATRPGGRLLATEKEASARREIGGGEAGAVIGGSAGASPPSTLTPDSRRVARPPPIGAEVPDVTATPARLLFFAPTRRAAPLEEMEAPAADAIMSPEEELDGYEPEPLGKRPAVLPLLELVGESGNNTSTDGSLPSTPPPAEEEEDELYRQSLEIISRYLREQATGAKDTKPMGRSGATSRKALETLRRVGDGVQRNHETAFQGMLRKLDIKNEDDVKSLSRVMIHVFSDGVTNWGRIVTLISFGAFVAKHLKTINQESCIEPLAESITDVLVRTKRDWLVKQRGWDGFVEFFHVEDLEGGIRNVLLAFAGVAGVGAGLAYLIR

Row | Ki ([1]; read-out: Ki) [µM] | Ratio Ki (Homo sapiens) | Structure (SMILES) | further results
1 | 0.3 | 3.8 | O=C(O)c1cc(S(=O)(=O)Nc2ccc(Oc3cccc(Br)c3)cc2)c2ccccc2c1O | –
2 | 0.39 | 1.4 | Cc1cc(C)cc(Oc2ccc(NS(=O)(=O)c3cc(C(=O)O)c(O)c4ccccc34)cc2)c1 | –
3 | – | – | COC(=O)c1cc(S(=O)(=O)N(CC(C)C)c2ccc(OC(C)C)cc2)c2ccccc2c1O | IC50 (SK-MEL-5): 300 µM; inhibition [2]: inactive; IC50 (A-375): 300 µM
4 | 51.4 | 19 | O=C(O)c1cc(S(=O)(=O)Nc2ccc(Br)cc2)c2ccccc2c1O | IC50 (SK-MEL-5): 300 µM; IC50 (A-375): 300 µM
5 | 68.5 | 15 | O=C(O)c1cc(S(=O)(=O)Nc2ccc3ccccc3c2)c2ccccc2c1O | –
6 | – | – | COC(=O)c1cc(S(=O)(=O)N(CC(C)C)c2ccc(Br)cc2)c2ccccc2c1OC | Ki [2]: > 500 µM
7 | – | – | CC(=O)OCOC(=O)c1cc(S(=O)(=O)N(CC(C)C)c2ccc(OC(C)C)cc2)c2ccccc2c1O | IC50 (SK-MEL-5): 15 µM; inhibition [2]: inactive
8 | 0.19 | 2.4 | O=C(O)c1cc(S(=O)(=O)Nc2ccc(Oc3ccc(Cl)cc3Cl)cc2)c2ccccc2c1O | –
9 | – | – | CC(C)Oc1ccc(NS(=O)(=O)c2cc(C(=O)O)c(O)c3ccccc23)cc1 | Ki [1]: Not Active
10 | – | – | O=C(O)c1cc(S(=O)(=O)Nc2ccccc2)c2ccccc2c1O | Ki [1]: Not Active
11 | – | – | COC(=O)c1cc(S(=O)(=O)N(CC(C)C)c2ccc(Br)cc2)c2ccccc2c1O | Ki [2]: > 500 µM
12 | 0.84 | 2.5 | Cc1ccc(Oc2ccc(NS(=O)(=O)c3cc(C(=O)O)c(O)c4ccccc34)cc2)cc1 | –
13 | 0.17 | 2.1 | Cc1cc(Oc2ccc(N(CC(C)C)S(=O)(=O)c3cc(C(=O)O)c(O)c4ccccc34)cc2)cc(C)c1Cl | –
14 | – | – | O=C(O)c1cc(S(=O)(=O)NCc2ccccc2)c2ccccc2c1O | Ki [1]: Not Active
15 | 71.9 | 6 | COc1ccc(NS(=O)(=O)c2cc(C(=O)O)c(O)c3ccccc23)cc1 | –
16 | 77.6 | 11 | O=C(O)c1cc(S(=O)(=O)NCC2CCCCC2)c2ccccc2c1O | –
17 | 0.48 | 4.1 | Cc1cc(Oc2ccc(NS(=O)(=O)c3cc(C(=O)O)c(O)c4ccccc34)cc2)cc(C)c1Cl | –
18 | 338 | 16 | O=C(O)c1cc(S(=O)(=O)NCc2ccc(Cl)cc2)c2ccccc2c1O | –
19 | – | – | NS(=O)(=O)c1cc(C(=O)O)c(O)c2ccccc12 | Ki [1]: Not Active
20 | 19.3 | 4.8 | O=C(O)c1cc(S(=O)(=O)Nc2ccccc2C(F)(F)F)c2ccccc2c1O | –
21 | 6.08 | – | CC(C)CN(c1ccc(OC(C)C)cc1)S(=O)(=O)c1cc(C(=O)O)c(O)c2ccccc12 | IC50 (SK-MEL-5): 300 µM; Activity [3]: Active; IC50 (A-375): 150 µM
22 | 2.31 | 5.5 | O=C(O)c1cc(S(=O)(=O)Nc2ccc(Br)cc2Br)c2ccccc2c1O | –
23 | 0.22 | 3.7 | O=C(O)c1cc(S(=O)(=O)Nc2ccc(Oc3cccc4ccccc34)cc2)c2ccccc2c1O | –
24 | 0.29 | 8.8 | Cc1cc(Oc2ccc(N(C3CCCC3)S(=O)(=O)c3cc(C(=O)O)c(O)c4ccccc34)cc2)cc(C)c1Cl | –
25 | 110 | 10 | O=C(O)c1cc(S(=O)(=O)Nc2cccc3ccccc23)c2ccccc2c1O | –
26 | – | – | CN(C)S(=O)(=O)c1cc(C(=O)O)c(O)c2ccccc12 | Ki [1]: Not Active
27 | 23.3 | 5.2 | O=C(O)c1cc(S(=O)(=O)Nc2ccc([N+](=O)[O-])cc2)c2ccccc2c1O | –
28 | 0.34 | – | Cc1cc(Oc2ccc(N(Cc3ccccc3)S(=O)(=O)c3cc(C(=O)O)c(O)c4ccccc34)cc2)cc(C)c1Cl | IC50 (SK-MEL-5): 90 µM; IC50 (A-375): 50 µM
